We go through 3 compounds from ChEMBL document CHEMBL2146381, “Structure-activity relationship (SAR) study of ethyl 2-amino-6-(3,5-dimethoxyphenyl)-4-(2-ethoxy-2-oxoethyl)-4H-chromene-3-carboxylate (CXL017) and the potential of the lead against multidrug resistance in cancer treatment” (J Med Chem, 2012).

The subject of assay [1] is CCRF-CEM. Put plainly: Cytotoxicity against human CCRF-CEM cells assessed as cell viability after 48 hrs by celltiter-blue assay. In kind it is functional, cell-based. The essentials:
(§1)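 Tumour cell growth inhibition was measured in vitro, following the lab's established procedure. IC50 values are the mean of at least two independent experiments, each run in triplicate.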
A general note: Resazurin is reduced to fluorescent resorufin, in cell work by metabolically active cells.

Assay [2] deals with HL-60. Put plainly: Cytotoxicity against human HL60 cells assessed as cell viability after 48 hrs by celltiter-blue assay. The assay is classed as functional, cell-based. Conditions: HL-60, 48 h. The essentials:
as §1

In assay [3] the test system is K562. The experiment in a line: Cytotoxicity against human K562 cells assessed as cell viability after 48 hrs by celltiter-blue assay. The assay is classed as functional, cell-based. Conditions: K562, 48 h. The essentials:
as §1

Assay [4] concerns K562. Put plainly: Ratio of IC50 for human K562/HHT300 cells to IC50 for human K562 cells. In kind it is functional. Put shortly: (§2)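 Each resistant subline and its matched parental line were tested in the same growth-inhibition assay, with IC50 taken as the mean of at least two independent experiments in triplicate. The MDR/parental IC50 ratio is reported as relative sensitivity: above 1 means resistance, below 1 means collateral sensitivity. Parental lines came from different sources for each resistant pair.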

For assay [5], the system named is CCRF-CEM. Put plainly: Ratio of IC50 for human CCRF-CEM/VM-1-5 cells IC50 for human CCRF-CEM cells. The assay is classed as functional. The essentials:
as §2

Assay [6] has as its system CCRF-CEM. The experiment in a line: Ratio of IC50 for human CCRF-CEM/VLB100 cells IC50 for human CCRF-CEM cells. In kind it is functional. Put shortly: as §2
The subject of assay [7] is HL-60. Put plainly: Ratio of IC50 for doxorubicin-resistant human HL60 cells to IC50 for human HL60 cells. The assay is classed as functional. Put shortly:
as §2

For assay [8], the system named is HL-60. Put plainly: Ratio of IC50 for daunorubicin-resistant human HL60 cells to IC50 for human HL60 cells. In kind it is functional. Put shortly:
as §2

Assay [9] concerns K562. The experiment in a line: Ratio of IC50 for doxorubicin-resistant human K562 cells to IC50 for human K562 cells. The assay is classed as functional. The essentials: as §2
Assay [10] relates to CCRF-CEM. The experiment in a line: Ratio of IC50 for human CCRF-CEM/C2 cells IC50 for human CCRF-CEM cells. The assay is classed as functional. The essentials: as §2
The subject of assay [11] is HL-60. The experiment in a line: Ratio of IC50 for human HL60/ADR cells to IC50 for human HL60 cells. The assay is classed as functional. Put shortly:
as §2

Assay [12] has as its system HL-60. The experiment in a line: Ratio of IC50 for human HL60/MX2 cells to IC50 for human HL60 cells. In kind it is functional. The essentials: as §2

The IC50 is the concentration at which inhibition is half-maximal. Take `COc1cc([C@@H]2c3cc4c(cc3[C@@H](O[C@@H]3O[C@@H]5CO[C@@H](C)O[C@H]5[C@H](O)[C@H]3O)[C@H]3COC(=O)[C@H]23)OCO4)cc(OC)c1O` [ETOPOSIDE]: the 50% inhibitory concentration (IC50) in assay [1] turned out to be 240 nM; in assay [2], 110 nM; in [3], 2300 nM. Besides, the “Ratio IC50” value in assay [4] is recorded as more than 1000; in assay [5], more than 50; in assay [6], 8.6; in assay [7], more than 200; in assay [8], more than 50; in assay [9], more than 15. In addition, the entries for the “Ratio IC50” value in assay [10], in [11] and in [12] were 2.5, more than 10 and 9, respectively.
Turning to `O=C1c2c(O)ccc(O)c2C(=O)c2c(NCCNCCO)ccc(NCCNCCO)c21` [MITOXANTRONE], the IC50 in assay [1] worked out at 36 nM; in [2], 16 nM; in assay [3] it was 510 nM. For the same compound, the “Ratio IC50” value is more than 10 in assay [4]; more than 30 in [5]; 2.3 in assay [6]; more than 20 in [7]; more than 10 in assay [8]; 5.1 in assay [9]. In addition, the entries for the “Ratio IC50” value in [10], in assay [11] and in assay [12] were 3, 2.4 and more than 20, respectively.
As to `C/C=C(/C)C(=O)O[C@H]1C(C)=C2[C@H]([C@@H]1OC(=O)CCCCCCC)[C@@](C)(OC(C)=O)C[C@H](OC(=O)CCC)[C@@]1(O)[C@H]2OC(=O)[C@@]1(C)O` [THAPSIGARGIN], the IC50 in [1] turned out to be 270 nM; in assay [2], 7 nM; in [3], 170 nM. Also, the “Ratio IC50” value in assay [4] was more than 10; in assay [5], 1; in [6], 7.7; in assay [7], more than 50; in [8] it was more than 50; in [9] it was 4.2. Moreover, the “Ratio IC50” value in assay [10] stood at 1.45; in assay [11], 1; in assay [12] it was 0.02.
